Assay results as given in the RNAGym collection of RNA variant scans (doi:10.1126/science.aae0568).
Variants at the floor of the assay were thinned out.

B1: tRNA (parent)
chain: GUUCCGUUGGCGUAAUGGUAACGCGUCUCCCUCCUAAGGAGAAGACUGCGGGUUCGAGUCCCGUACGGAACG

Variants of: B1
Assay: yeast fitness relative to wild type (ratio to wild type); higher = fitter; tRNA-Arg(CCU), competitive growth, 37 C, YPD
Summary of the method: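 A pool of Saccharomyces cerevisiae strains, each with a tRNA-Arg(CCU) gene variant at the native genomic locus, was competed in YPD at 37°C for 24 hours across six parallel replicates. The variants had been chemically synthesised at a 3% per-site mutation rate over 69 sites, and gene amplicons before and after competition were read by 100-nucleotide paired-end sequencing. Darwinian fitness relative to wild type rested on changes in genotype frequencies. Genotypes required ≥ 100 starting reads, and estimates < 0.5 were set to 0.5.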

Row | Variant | yeast fitness
1 | A14G U32G C60U C62U | 0.539
2 | A14U A40C A57C C61U | ≤ 0.5
3 | A14U U16C A21G C24U C46G C62U | ≤ 0.5
4 | A14U C31U C55U G68A | 0.618
5 | A15C C22G A43C | ≤ 0.5
6 | A14U A57C C60G C61A | 0.601
7 | A14U G18C C29U A37U | ≤ 0.5
8 | A14G U19C G38C G44C C46A | 0.704
9 | A15C A36G G56A C61U | ≤ 0.5
10 | A15C A20G C31A U59C A69G | ≤ 0.5
11 | A14G U19G C27G C34A A42U | ≤ 0.5
12 | A14U U16A C33G | ≤ 0.5
13 | A14U C31G G38A | 0.657
14 | A14G U19C | 0.919
15 | A14U C34G C61G | ≤ 0.5
16 | A14G G56C | 0.611
17 | A14G U32G U35G A36C C61G A70G | ≤ 0.5
18 | A14U A20U C49U | ≤ 0.5
19 | A15C A20G A65U A69G | ≤ 0.5
20 | A14U C34A C46U | ≤ 0.5
21 | A14U A45U G58C | ≤ 0.5
22 | A15C A36G | 0.888
23 | A14U G50C U53A A57U A65U | 0.687
24 | A14U A20C U59C | ≤ 0.5

Row | Variant | yeast fitness
25 | A15C C31A A37U | ≤ 0.5
26 | A14G U28C U32C C33U G56A | ≤ 0.5
27 | A15C A36G U47C C55A A69U | 0.538
28 | A14U A21U C22U | 0.527
29 | A14G U19C A21U | 0.503
30 | A14U G25A C61U | 0.649
31 | A14U G39C | 0.507
32 | A14G U19A A20G A40U C61G | 0.515
33 | A14U U47A G56A | ≤ 0.5
34 | A14U A42C G52A G56C | ≤ 0.5
35 | A15C A43U A65G | 0.583
36 | A14U U64C | 0.71
37 | A15C A40C U54C | ≤ 0.5
38 | A15C C30U C33G | ≤ 0.5
39 | A14U C29G A57G U59G C62G C66U | ≤ 0.5
40 | A14U A57U C60A | ≤ 0.5
41 | A15C A43U C49G | 0.515
42 | A15C C30A A42C G56A A57U | 0.578
43 | A15C C30A G63A | ≤ 0.5
44 | A15C A43C G48C | 0.544
45 | A14U C46A G51C A57U U64G | 0.584
46 | A14U G17C U53G | 0.603
47 | A14U C22A A43G | ≤ 0.5
48 | A14G U16G C24G U26C G50C A65U | ≤ 0.5

Row | Variant | yeast fitness
49 | A15C C27A G58A A70U | 0.525
50 | A14U C22G A70U | 0.576
51 | A14U C49A A57G | 0.542
52 | A14G U54C A70G | 0.535
53 | A14U C27G A36G G52C C61A | ≤ 0.5
54 | A14U A45U G68C | ≤ 0.5
55 | A14U G23C C55A | 0.559
56 | A15C C24G A69U | 0.533
57 | A14U U28A G56C G67U | ≤ 0.5
58 | A14G U16A C24G G51A | 0.511
59 | A14U C30U C60A C66U | 0.618
60 | A14U A37U | ≤ 0.5
61 | A14U G17C C24A C30G A57G | ≤ 0.5
62 | A14U G44C G51A A70U | 0.596
63 | A15C A21G C22U A43U A57U | ≤ 0.5
64 | A14U A15U C34G A42C | 0.537
65 | A15C | 0.904
66 | A14U U28A C46G | ≤ 0.5
67 | A14U U19A C31U | ≤ 0.5
68 | A14U C22A U28A C30U U53A U54C | ≤ 0.5
69 | A14G G68A | 0.653
70 | A15C C27A U32G | 0.709
71 | A15C A57G | 0.812
72 | A14U U35C C55A C60A | ≤ 0.5

Row | Variant | yeast fitness
73 | A14U C27A C33U U47C C49U G51A | ≤ 0.5
74 | A14U G56A | 0.619
75 | A15C C31G C33G C55U | ≤ 0.5
76 | A14U G23C A70C | 0.586
77 | A15C A20G C33A A36C U47A | ≤ 0.5
78 | A15C A20G C61U C62U A69G | 0.764
79 | A15C A21U C24U | ≤ 0.5
80 | A14U A36G U53A | ≤ 0.5
81 | A15C A21G | 0.58
82 | A14U G67A | 0.733
83 | A14U G17C C24A C30G | 0.524
84 | A14U G25A C60G C66G | ≤ 0.5
85 | A14U G58A C61U | 0.509
86 | A14G U19C G67A | 0.76
87 | A15C C27U C31A | ≤ 0.5
88 | A15C C22A A42C C46A A65U | ≤ 0.5
89 | A14U U19A C24G U54A | ≤ 0.5
90 | A14U A36U C62G | ≤ 0.5
91 | A14U C46G G63A | 0.53
92 | A15C C30A A57G | ≤ 0.5
93 | A14U C34G C61G A70C | ≤ 0.5
94 | A15C C29G G44C A45U U47A | ≤ 0.5
95 | A14U A43U A45G U53C | ≤ 0.5
96 | A14U A21C U54G | ≤ 0.5

Row | Variant | yeast fitness
97 | A15C A45C | 0.587
98 | A15C A45G | 0.583
99 | A14U A20U G67A | 0.544
100 | A14U C46A C66U | ≤ 0.5
101 | A15C A37C U59C | 0.814
102 | A15C A40U A70U | 0.563
103 | A14U A15G C31A C34G C61U | ≤ 0.5
104 | A15C A40G U53C | ≤ 0.5
105 | A14U G18C | 0.583
106 | A14U U28A G51A | ≤ 0.5
107 | A15C A21G C22U U47C | ≤ 0.5
108 | A15C A36U A37G A65C | ≤ 0.5
109 | A14U G23U | 0.59
110 | A15C A36G C49U G67U | 0.632
111 | A14U G18C C34U | ≤ 0.5
112 | A14U A43G U59G C62G G63A | 0.558
113 | A14U A21U C29G C46U | ≤ 0.5
114 | A15C A20C C33U C34U C61G | ≤ 0.5
115 | A14U U59G A65U | 0.547
116 | A15C C27G G39C U47A | 0.689
117 | A14U G23A U32C | ≤ 0.5
118 | A14U C46U | 0.664
119 | A14U C46A | 0.599
120 | A14U A20C C27U U35C G48A C62A | ≤ 0.5

Row | Variant | yeast fitness
121 | A14G U19G G48C | 0.736
122 | A14U C31G G38A C66U | ≤ 0.5
123 | A14G U26A C27G C62A | 0.571
124 | A15C A42G C49A | 0.605
125 | A14U G18A C24A C34A | 0.53
126 | A14G U28A | 0.705
127 | A14U U19G C30G | ≤ 0.5
128 | A14G G63A | 0.756
129 | A15C C30G A42C G56A A57U G63A | ≤ 0.5
130 | A14G U35C A57G | ≤ 0.5
131 | A14U U59C A70C | ≤ 0.5
132 | A14U A15C | 0.681
133 | A14U A15G | 0.725
134 | A14U A45C A69U | 0.592
135 | A14U A15C A40G G56C G67C | ≤ 0.5
136 | A14U C30A A65C | ≤ 0.5
137 | A15C A21C C27G C62U | 0.534
138 | A14G U54A A69U | ≤ 0.5
139 | A15C C24U | 0.601
140 | A15C C24A | ≤ 0.5
141 | A15C A20C A65U | ≤ 0.5
142 | A14U C29U C30A A45C | ≤ 0.5
143 | A15C A37U | 0.624
144 | A14U C33G A37G A40C C49G G67C | ≤ 0.5

Row | Variant | yeast fitness
145 | A14U G18C A69U | ≤ 0.5
146 | A15C A43C | 0.609
147 | A14U A21G G25A C34G A57U A69U | ≤ 0.5
148 | A15C C29U G39C A42U G50U G51C A65U | 0.527
149 | A14U C29U A37U C66U | ≤ 0.5
150 | A14U U35C U53G C66G | ≤ 0.5
151 | A14U U32C A40C G67A | 0.529
152 | A14U A20G C30G A42C | ≤ 0.5
153 | A14U U16G U19A G56A G67A | ≤ 0.5
154 | A14U U16A A65U | 0.626
155 | A14U U16A C31G U47C G68C | ≤ 0.5
156 | A14U A15C C33A G39C | ≤ 0.5
157 | A14U G44C G51A G63A A70U | ≤ 0.5
158 | A14U A21C A36C C49A G68C | ≤ 0.5
159 | A14U A45C C46U C49G G63A A70U | 0.661
160 | A14U A36U A45G | ≤ 0.5
161 | A15C C29A C60G G68A | 0.609
162 | A14U G17A C22U C33G G67U | 0.613
163 | A14U A21G A43U G58C | ≤ 0.5
164 | A14U G23C C29G G51A G56U | ≤ 0.5
165 | A14U C22G A42U | ≤ 0.5
166 | A14U A37U A45U | ≤ 0.5
167 | A15C A36C G38C G52A | ≤ 0.5
